Experimental findings from PubChem BioAssay are described below.

The nature of assay [1]: OD615 S. cerevisiae growth inhibition, permissive medium, pilot counter-assay, permissive growth control for S. cerevisiae lifespan shortening project (AID 705;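 active = growth inhibition above 25% in both replicates, a cutoff set 3 SD above the mean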). The conditions noted are these: OD615, 24 h, at 10 µM, hits give high values. In short, it runs like this:
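System: Engineered DeaD yeast | Buffer or medium: SC raffinose/galactose permissive medium | Incubation: Cells pre-grown 4 h, then 24 h compound exposure, 30 °C humidified | Measured by: Absorbance (optical density) at 615 nm | Read-out: Reduction in yeast growth (OD615)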

A short description of assay [2]: Restrictive medium S. cerevisiae growth inhibition, OD615, pilot screen of yeast lifespan reduction project, restrictive growth control (AID 706;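 active = growth inhibition above a set limit, 3 SD over mean compound inhibition, in both replicates, cut at about 43% in these data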;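 also: modified DeaD lifespan yeast strain shifted to restrictive glucose medium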). The conditions noted are these: OD615, 48 h, at 10 µM, hits give high values. In short, it runs like this: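 Material: modified S. cerevisiae; Medium: glucose-based CSMM-D restrictive medium; Compound dosing: one concentration, 10 µM final, 0.25% DMSO; Incubation: 48 h compound exposure at 30 °C; Measured by: OD615.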

Assay [3] is described as follows: viability gain of MRP-1-high H69AR cells under doxorubicin, pilot screen, MRP-1 activator project, CellTiter-Glo, duplicate (AID 807;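 active = viability increase at or above a cutoff of the median across tested compounds plus 3 SD, cut at about 8.5% in these data, passing the limit was not always enough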;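 also: compound pretreatment 18-22 h then 72 h combined with doxorubicin; 0% = doxorubicin alone and 100% = vehicle without doxorubicin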). The conditions noted are these: H69AR viability with doxorubicin, CellTiter-Glo luminescence; at 10 µM; hits give high values.
Assay [4] can be described thus: growth suppression of beta-catenin knockout HCT116, pilot screen, human colon tumor cells (AID 823;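 active = cell viability at or below a set limit in both duplicate runs, the limit being the all-compound median minus 4 SD, cut at about 23% in these data, passing the limit was not always enough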;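 also: 0% = wells killed by 20 µM Hyamine and 100% = untreated DMSO cell wells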). The conditions noted are these: CellTiter-Glo, 60 h, at 10 µM, hits give low values.
Assay [5] can be described thus: growth suppression of PTEN-deleted HCT116, pilot screen, cell-based, HCT116 clonal line, CellTiter-Glo (AID 824).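 Also: 0% = 20 µM Hyamine control and 100% = vehicle cell control.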 The conditions noted are these: 60 h, at 10 µM, hits give low values.
Assay [6] can be described thus: inhibitors of the yeast RAM network, pilot screen, dse1pr::URA3 reporter, 5-FOA selection (AID 869;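 active = inhibition over a set limit, the all-compound mean plus 3 SD, in both replicate runs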;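 also: 0% = DMSO wells with no growth and 100% = 10 µM 1-NA-PP1 with full growth; RAM network block rescues cells from 5-FOA so hits raise OD615 growth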). Conditions: S. cerevisiae dse1pr::URA3 5-FOA growth, OD615, 2 d; at 10 µM; hits give high values; strain carries analog-sensitive mutant Cbk1 kinase.
Assay [7] is described as follows: RAM signaling pathway blockade in yeast – S. cerevisiae, Pdr1DBD-CYC8 efflux-inhibited sensitized strain, primary screen (AID 1298;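 active = RAM network inhibition above 8.4% in each of two replicates, 3 SD over the compound average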;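 also: 0% = DMSO untreated cells without growth and 100% = 10 µM 1-NA-PP1 full growth; higher means more yeast growth rescued from 5-FOA killing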). Conditions: S. cerevisiae cbk1-as DSE1-URA3 strain, 5-FOA growth OD615, 2 d; at 50 µM; hits give high values.

Each structure is given as a SMILES string. A number with no mark means an inactive call. Results filed as inconclusive are left out. Active and inactive are the calls of the source.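 The calls were made as follows, unless noted: active = viability at or below 27.92% in each of two runs, the all-compound median minus 4 SD; inconclusive = no clear call, values can overlap the other calls; inactive = the rest.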

Consider `CCOC(=O)C1=C(C)Nc2nc(C)nn2C1c1ccc(OC)c(OC)c1` (configuration not stated), for which the growth inhibition was -6.55% in assay [1] and -3.96% in assay [2]. Moreover, in assay [3], the viability increase is -3.45%. Further, the viability was 99.5% in assay [4] and 102% in assay [5]. For the same compound, the inhibition in assay [6] is 0.77%. Also, the RAM network inhibition in assay [7] was 0.06%.

Consider `CCCCNC(=O)CS(=O)Cc1nc(-c2ccc(C)cc2)oc1C` (configuration not stated), for which the figures for the growth inhibition in assay [1] and in assay [2] were -7.66% and 0.83%, respectively. Besides, in assay [3], the viability increase is -2.08%. In addition, the viability was 87.4% in assay [4] and 88.5% in assay [5]. For the same compound, the inhibition in assay [6] was -0.365%. The RAM network inhibition in assay [7] was 2.19%.

In the case of `CC(CCc1ccccc1)NC(=O)C1CCN(c2nnc(-n3cccc3)s2)CC1` (configuration not stated), the growth inhibition is -2.63% in assay [1] and -7.45% in assay [2]. Besides, in assay [3], the viability increase is -0.45%. In addition, the viability in assay [4] is 95.9%; in assay [5], 88.5%. The inhibition in assay [6] is 4.55%. Besides, in assay [7], the RAM network inhibition is 4.94%.

Turning to `CC(c1ccccc1)C(CC(=O)O)C(=O)NC1CCCCC1` (configuration not stated), the values for the growth inhibition in assay [1] and in assay [2] were -12.4% and -1.39%, respectively. In assay [3], the viability increase is -0.07%. Further, the values for the viability in assay [4] and in assay [5] were 98.2% and 103%, respectively. In addition, the inhibition in assay [6] was 1.54%. Further, in assay [7], the RAM network inhibition is 1.1%.

Consider `O=C(c1cnccn1)N(c1ccccc1)C1(C(=O)NC2CCCCC2)CCCCC1`, for which the growth inhibition in assay [1] was -6.44%; in assay [2], -1.08%. For the same compound, the viability increase in assay [3] is -0.6%. Besides, the viability in assay [4] was 96.9%; in assay [5], 90.7%. Moreover, in assay [6], the inhibition is 1.06%. Also, the RAM network inhibition in assay [7] was 1.62%.

With `CCOc1ccc(OCC)c(Nc2cc(C)nc3ncnn23)c1`, the growth inhibition in assay [1] is -1.1%; in assay [2] it was 7.09%. Further, the viability increase in assay [3] is -3.71%. For the same compound, the viability in assay [4] is 90%; in assay [5], 87.7%. Moreover, in assay [6], the inhibition is 0.1%. For the same compound, the RAM network inhibition in assay [7] was -0.06%.

Consider `CCN1C(=O)c2ccccc2S(=O)c2ccc(C(=O)N3CCN(C(=O)c4ccco4)CC3)cc21` (configuration not stated), for which the growth inhibition was -1.51% in assay [1] and 7.19% in assay [2]. For the same compound, the viability increase in assay [3] is -2.16%. In addition, the viability in assay [4] was 101%; in assay [5], 92.5%. In addition, in assay [6], the inhibition is 1.33%. Besides, in assay [7], the RAM network inhibition is 7.96%.

Consider `c1ccc(CSc2nnc(-c3ccco3)n2Cc2ccco2)cc1`, for which the growth inhibition in assay [1] is -5.04%; in assay [2] it was 0.405%. Moreover, in assay [3], the viability increase is -3.83%. The viability is 88.6% in assay [4] and 87.4% in assay [5]. The inhibition in assay [6] was 1.85%. For the same compound, in assay [7], the RAM network inhibition was 3.53%.

Turning to `O=C(O)c1ccc(NC(=O)C2C3CCC(C3)C2C(=O)O)cc1` (configuration not stated), the values for the growth inhibition in assay [1] and in assay [2] were 7% and -0.915%, respectively. The viability increase in assay [3] is -0.12%. For the same compound, the viability in assay [4] was 101%; in assay [5] it was 98.8%. In addition, the inhibition in assay [6] was 0.345%. Further, the RAM network inhibition in assay [7] is 0.46%.

Take `COc1cc2c(cc1OC)C(C(=O)N1CCCC1)C(c1ccccc1F)N(C)C2=O` (configuration not stated): the growth inhibition was -23.3% in assay [1] and -16.3% in assay [2]. The viability increase in assay [3] was -1.68%. Moreover, the viability was 91.3% in assay [4] and 97% in assay [5]. Moreover, the inhibition in assay [6] was 0.27%. For the same compound, the RAM network inhibition in assay [7] was 3.55%.

`Cc1cccc(CCNC(=O)C2CCC(CNc3c(N4CCCC4)c(=O)c3=O)CC2)c1` (configuration not stated): the growth inhibition in assay [1] was -6.65%; in assay [2], -3.19%. Moreover, the viability increase in assay [3] was -1.92%. The viability in assay [4] was 99.4%; in assay [5], 91.2%. Further, the inhibition in assay [6] was 1.26%. Further, the RAM network inhibition in assay [7] was 4.72%.

For `CNC(=O)CN1C(=O)c2ccccc2S1(=O)=O`, the growth inhibition in assay [1] was -5.12%; in assay [2], 1.27%. Further, the viability increase in assay [3] was -0.6%. In addition, the viability in assay [4] is 101%; in assay [5], 98.9%. For the same compound, the inhibition in assay [6] was 2.51%. Further, the RAM network inhibition in assay [7] is 2.32%.

On to `CCNC(=O)CN(c1ccc(CC)cc1)S(C)(=O)=O`, for which the values for the growth inhibition in assay [1] and in assay [2] were -5% and -18%, respectively. Also, the viability increase in assay [3] was -0.8%. Further, the values for the viability in assay [4] and in assay [5] were 97.9% and 106%, respectively. In addition, the inhibition in assay [6] is 0.76%. Besides, the RAM network inhibition in assay [7] was 1.88%.

For `N=c1n(CCO)c2ccccc2n1CCOc1ccc(Cl)cc1Cl`, the growth inhibition is -0.15% in assay [1] and 4.96% in assay [2]. Besides, the viability increase in assay [3] is -8.35%. Further, the viability in assay [4] is 1.5% (active); in assay [5], 1.54% (active). Also, the inhibition in assay [6] is 1%. Besides, the RAM network inhibition in assay [7] was 0.72%.

With `COc1ccc(-n2c3c(cc(C(=O)N4CCC(C)CC4)c2=O)C(=O)CC(C)(C)C3)cc1`, the growth inhibition was -3.21% in assay [1] and 7.18% in assay [2]. Besides, the viability increase in assay [3] was -2.27%. For the same compound, the viability in assay [4] was 111%; in assay [5], 101%. In addition, in assay [6], the inhibition was 1.98%. Further, the RAM network inhibition in assay [7] was 0.25%.

For `COc1cc(C2NC(=O)NC(C)=C2C(=O)OCc2ccc(C)cc2)cc(OC)c1O` (configuration not stated), the growth inhibition in assay [1] was -12.9%; in assay [2], -10.8%. Also, in assay [3], the viability increase is 3.29%. In addition, the viability in assay [4] was 89.9%; in assay [5], 82.1%. Besides, in assay [6], the inhibition is 0.03%. Also, in assay [7], the RAM network inhibition was 0.58%.
